Data from ChEMBL document CHEMBL3112500, “Synthesis and biological evaluation of allylated and prenylated mono-carbonyl analogs of curcumin as anti-inflammatory agents” (Eur J Med Chem, 2014).
The source made the active and inactive calls. The rule behind the calls is not given here.

Assays:
RAW264.7 [1] = assay: Antiinflammatory activity in mouse RAW264.7 cells assessed as inhibition of LPS-induced IL-6 release pretreated at 10 uM for 2 hrs prior LPS challenge measured after 22 hrs post challenge by ELISA; type: functional
Outline: (§1)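 RAW 264.7 cells plated at 4.0 × 10⁵ per plate overnight (37 °C, 5% CO₂). Pretreated 2 h, then stimulated with LPS 0.5 µg/ml (in PBS) for 22 h. Medium TNF-α and IL-6 measured by ELISA, normalized to total cell protein (Bio-Rad assay) and expressed as percent of LPS control. Mean ± SE, 3–5 independent experiments.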

RAW264.7 [2] = assay: Antiinflammatory activity in mouse RAW264.7 cells assessed as inhibition of LPS-induced IL-6 release pretreated for 2 hrs prior LPS challenge measured after 22 hrs post challenge by ELISA; type: functional, cell-based
Outline: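 Dose series in RAW 264.7 cells: pretreatment at 1.1, 3.3 and 10 µM for 2 h, then LPS 0.5 µg/ml for 22 h. Medium IL-6 determined by ELISA and normalized to total protein.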

[3] = Cytotoxicity against human HL-7702 cells at 10 uM after 24 hrs by MTT assay; type: cell-based; conditions: l02, 24 h
Outline: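 HL-7702 cells, 5000 per well, in 1640 medium with 5% heat-inactivated serum, 37 °C, 5% CO₂. Compounds in DMSO, diluted in medium to final 10 µM, applied for 24 h. MTT (5 mg/ml in 0.9% NaCl) added for 3 h, then cells dissolved in DMSO and absorbance read at 570 nm.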

RAW264.7 [4] = assay: Antiinflammatory activity in mouse RAW264.7 cells assessed as inhibition of LPS-induced IL-6 gene expression pretreated at 10 uM for 2 hrs prior LPS challenge measured after 6 hrs post challenge by RT-qPCR analysis; type: functional, cell-based
Outline: (§2)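 RAW 264.7 cells in DMEM with 10% FBS, plated at 4.0 × 10⁵ per plate overnight at 37 °C, 5% CO₂. Pretreatment 2 h, then LPS 0.5 µg/ml for 6 h. IL-6, TNF-α and IL-1β mRNA quantified by RT-qPCR, normalized to β-actin mRNA and expressed as ratio to DMSO. Mean ± SD of 3–5 independent experiments.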

RAW264.7 [5] = assay: Antiinflammatory activity in mouse RAW264.7 cells assessed as inhibition of LPS-induced TNF-alpha gene expression pretreated at 10 uM for 2 hrs prior LPS challenge measured after 6 hrs post challenge by RT-qPCR analysis; type: functional, cell-based; outline: as §2
RAW264.7 [6] = assay: Antiinflammatory activity in mouse RAW264.7 cells assessed as inhibition of LPS-induced IL-1beta gene expression pretreated at 10 uM for 2 hrs prior LPS challenge measured after 6 hrs post challenge by RT-qPCR analysis; type: functional, cell-based; outline: as §2
RAW264.7 [7] = assay: Antiinflammatory activity in mouse RAW264.7 cells assessed as inhibition of LPS-induced TNFalpha release pretreated at 10 uM for 2 hrs prior LPS challenge measured after 22 hrs post challenge by ELISA; type: functional; outline: as §1
[8] = Chemical stability of the compound in phosphate buffer at pH 7.4 at 20 uM up to 25 mins by UV-visible absorption spectrum assay; type: physicochemical; conditions: pH 7.4, 25 min
Mus musculus = assay: Antiinflammatory activity in C57BL/6 mouse sepsis model assessed as increase in survival rate at 10 mg/kg, iv administered 15 mins prior LPS-challenge measured after 7 days; type: functional
Outline: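 Male C57BL/6 mice (18–22 g) were dosed i.v. 15 min before i.p. LPS at 20 mg/kg. Drug solution was 2 mg/ml in macrogol 15 hydroxystearate (5–10%), with or without medium-chain triglycerides (0.5–2%). Controls received vehicle (10% solubilizer, 2% MCT). Survival was recorded every 12 h for 7 days; n = 9 per group.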

[9] = tested on: Peritoneal macrophage cell; assay: Antiinflammatory activity in mouse peritoneal macrophages assessed as inhibition of LPS-induced TNFalpha protein expression pretreated for 2 hrs prior LPS challenge measured after 22 hrs post challenge by ELISA; type: functional, cell-based
Outline: (§3)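 Peritoneal macrophages from ICR mice elicited by i.p. thioglycollate, collected by lavage with PBS containing 30 mM EDTA, in RPMI-1640, nonadherent cells washed off at 3 h. Plated at 4.0 × 10⁵ per 35 mm plate. Pretreatment 2 h, then LPS 0.5 µg/ml for 22 h. IL-6 and TNF-α in medium measured by ELISA, normalized to total protein. 3 independent experiments.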

[10] = tested on: Peritoneal macrophage cell; assay: Antiinflammatory activity in mouse peritoneal macrophages assessed as inhibition of LPS-induced IL6 protein expression pretreated for 2 hrs prior LPS challenge measured after 22 hrs post challenge by ELISA; type: functional, cell-based; outline: as §3
[11] = Chemical stability of the compound in phosphate buffer at pH 7.4 assessed as compound degradation at 20 uM up to 25 mins by UV-visible absorption spectrum assay; type: physicochemical; conditions: read-out: Drug degradation

Row | Structure (SMILES) | inhibition at 10 µM (RAW264.7 [1]) [%] | Activity [3] | other results
1 | C=CCc1cc(/C=C/C(=O)/C=C/c2ccc(N3CCOCC3)cc2)ccc1OC | 20 | Non-toxic | inhibition (RAW264.7 [2]): Dose-dependent effect; inhibition (RAW264.7 [4]): Active; inhibition (RAW264.7 [5]): Active; inhibition (RAW264.7 [6]): Active
2 | C=CCc1cc(/C=C2\CC/C(=C\c3ccc(O)c(CC=C)c3)C2=O)ccc1O | 20 | Non-toxic | 
3 | C=CCc1cc(/C=C/C(=O)/C=C/c2ccccc2C(F)(F)F)ccc1OC |  | Non-toxic | 
4 | C=CCOc1ccc(/C=C/C(=O)/C=C/c2ccc(OC)c(OC)c2)cc1 |  | Non-toxic | 
5 | C=CCOc1ccc(/C=C/C(=O)/C=C/c2ccc(OCC=C)cc2)cc1 |  | Non-toxic | 
6 | C=CCc1cc(/C=C/C(=O)/C=C/c2ccc(OC)c(OC)c2)ccc1O | 20 | Non-toxic | inhibition (RAW264.7 [2]): Dose-dependent effect; inhibition (RAW264.7 [4]): Active; inhibition (RAW264.7 [5]): Active; inhibition (RAW264.7 [6]): Active
7 | C=CCc1cc(/C=C/C(=O)/C=C/c2ccc(OC(C)(C)C)cc2)ccc1OC | 20 | Non-toxic | 
8 | C=CCc1cc(/C=C/C(=O)/C=C/c2ccc(O)c(CC=C)c2)ccc1O | 96.4 | Non-toxic | inhibition (RAW264.7 [2]): Dose-dependent effect; inhibition (RAW264.7 [4]): Active; inhibition (RAW264.7 [5]): Active; inhibition (RAW264.7 [6]): Active; inhibition (RAW264.7 [7]): Active; Stability [8]: Stable
9 | C=CCc1cc(/C=C/C(=O)/C=C/c2ccc(N(C)C)cc2)ccc1OC | 20 | Non-toxic | 
10 | C=CCc1cc(/C=C/C(=O)/C=C/c2ccc([N+](=O)[O-])cc2)ccc1O | 20 | Non-toxic | 
11 | C=CCc1cc(/C=C/C(=O)/C=C/c2cc(Br)ccc2Br)ccc1OC | 91.1 | Non-toxic | inhibition (RAW264.7 [2]): Dose-dependent effect; inhibition (RAW264.7 [4]): Active; survival at 10 mg/kg (Mus musculus): 45%; inhibition [9]: Dose-dependent effect; inhibition [10]: Dose-dependent effect; inhibition (RAW264.7 [5]): Active; inhibition (RAW264.7 [6]): Active; inhibition at 10 µM (RAW264.7 [7]): 67.5%; Stability [8]: Stable
12 | C=CCc1cc(/C=C2\CC/C(=C\c3ccc(OC4CCCCO4)c(CC=C)c3)C2=O)ccc1OC1CCCCO1 (stereo not given) |  | Non-toxic | 
13 | C=CCOc1ccc(/C=C/C(=O)/C=C/c2ccc(OC)c(CC=C)c2)cc1 | 20 | Non-toxic | 
14 | CC(C)=CCOc1ccc(/C=C/C(=O)/C=C/c2ccc(OCC=C(C)C)cc2)cc1 |  | Non-toxic | 
15 | C=CCc1cc(/C=C/C(=O)/C=C/c2ccc(N3CCCCC3)cc2)ccc1OC | 20 | Non-toxic | 
16 | COc1cc(/C=C2\CC/C(=C\c3ccc(OCC=C(C)C)c(OC)c3)C2=O)ccc1OCC=C(C)C | 20 | Non-toxic | 
17 | C=CCc1cc(/C=C/C(=O)/C=C/c2cc(F)ccc2Br)ccc1OC | 20 | Non-toxic | inhibition (RAW264.7 [2]): Dose-dependent effect; inhibition (RAW264.7 [4]): Active; inhibition (RAW264.7 [5]): Active; inhibition (RAW264.7 [6]): Active; inhibition (RAW264.7 [7]): Active; Stability [8]: Stable

Row | Structure (SMILES) | inhibition at 10 µM (RAW264.7 [1]) [%] | Activity [3] | other results
18 | C=CCc1cc(/C=C/C(=O)/C=C/c2cccc(Br)c2)ccc1OC | 20 | Non-toxic | 
19 | COc1cc(/C=C/C(=O)/C=C/c2ccc(OCC=C(C)C)c(OC)c2)ccc1OCC=C(C)C | 20 | Non-toxic | 
20 | C=CCc1cc(/C=C/C(=O)/C=C/c2ccc(Br)cc2)ccc1OC | 20 | Non-toxic | 
21 | COc1ccc(/C=C/C(=O)/C=C/c2ccc(OCC=C(C)C)cc2)cc1OC | 20 | Non-toxic | 
22 | COc1cc(/C=C/C(=O)CC(=O)/C=C/c2ccc(O)c(OC)c2)ccc1O [CURCUMIN] | 20 | Non-toxic | degraded at 25 min, 20 µM [11]: > 45%; inhibition (RAW264.7 [4]): Active; inhibition (RAW264.7 [5]): Active; inhibition (RAW264.7 [6]): Active
23 | C=CCc1cc(/C=C/C(=O)/C=C/c2c(F)cccc2Br)ccc1OC | 20 | Non-toxic | 
24 | CC(C)=CCOc1ccc(/C=C2\CC/C(=C\c3ccc(OCC=C(C)C)cc3O)C2=O)c(O)c1 | 20 | Non-toxic | 
25 | C=CCOc1ccc(/C=C/C(=O)/C=C/c2ccc(F)cc2)c(O)c1 | 20 | Non-toxic | 
26 | C=CCc1cc(/C=C/C(=O)/C=C/c2ccccc2Cl)ccc1OC | 20 | Non-toxic | 
27 | C=CCc1cc(/C=C/C(=O)/C=C/c2ccc(C(F)(F)F)cc2)ccc1OC | 20 | Non-toxic | 
28 | CC(C)=CCOc1ccc(/C=C2\CCC/C(=C\c3ccc(OCC=C(C)C)cc3)C2=O)cc1 | 20 | Non-toxic | 
29 | C=CCc1cc(/C=C/C(=O)/C=C/c2ccc3ccccc3c2)ccc1OC | 20 | Non-toxic | 
30 | C=CCc1cc(/C=C/C(=O)/C=C/c2cccc(Cl)c2Cl)ccc1OC | 20 | Non-toxic | 
31 | C=CCc1cc(/C=C/C(=O)/C=C/c2cc(OC)c(OC)cc2OC)ccc1OC | 20 | Non-toxic | inhibition (RAW264.7 [2]): Dose-dependent effect; inhibition (RAW264.7 [4]): Active; inhibition (RAW264.7 [5]): Active; inhibition (RAW264.7 [6]): Active; inhibition (RAW264.7 [7]): Active
32 | C=CCc1cc(/C=C/C(=O)/C=C/c2ccc(OC)c(OC)c2)ccc1OC | 20 | Non-toxic | 
33 | C=CCc1cc(/C=C/C(=O)/C=C/c2cc(F)ccc2OC)ccc1OC | 20 | Non-toxic | 
34 | C=CCc1cc(/C=C/C(=O)/C=C/c2cc(F)ccc2F)ccc1OC |  | Non-toxic | 
